Assay outcomes deposited in PubChem by Johns Hopkins Ion Channel Center.
Shown are actives, neighbours in structure and some others; about 3.5% of the full set was active somewhere.
MrgX1 ag: activates human MrgX1 receptor signaling; MrgX1-HEK293 cells, Fluo-4 calcium fluorescence, agonist mode; stronger effect = higher value; B-score at 10 µM; AID 588627; Q96LB2; 310,000 compounds, 0.44% hits;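 active = calcium response B-score plate-corrected fluorescence ratio at least 3 library SD, with starting fluorescence B-score inside 5 SD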
Target sequence (Q96LB2 whole entry, looked up): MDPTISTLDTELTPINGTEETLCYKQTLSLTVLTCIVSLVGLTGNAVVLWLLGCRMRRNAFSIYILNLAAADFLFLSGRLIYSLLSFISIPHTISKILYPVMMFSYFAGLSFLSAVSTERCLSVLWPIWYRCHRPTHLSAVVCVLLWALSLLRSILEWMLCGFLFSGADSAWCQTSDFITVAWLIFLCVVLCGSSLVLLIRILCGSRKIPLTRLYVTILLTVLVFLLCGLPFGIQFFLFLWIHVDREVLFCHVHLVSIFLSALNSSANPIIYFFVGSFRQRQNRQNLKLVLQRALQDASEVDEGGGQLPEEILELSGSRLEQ
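times = overnight plating, then 30 min 37 °C plus 30 min room-temperature dye loading | assay system = stable human MrgX1 HEK293 cell line | input = fifteen thousand cells per well | signal = kinetic calcium dye fluorescence, Fluo-4 NW | dosing = compound delivered in addition one of three | read-out = B-scored fluorescence response ratio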
RGS4 act: potentiators or activators of RGS4; HEK293 M3R/inducible RGS4, carbachol calcium flux Fluo4; stronger effect = lower value; B-score at 10 µM; 310,000 compounds, 0.92% hits;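 active = B-score of the integrated calcium signal more than 4 SD below the library mean, with starting fluorescence not abnormally high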;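 note: negative B-score means reduced calcium response which marks RGS4 activation or potentiation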
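System: HEK293 FlpIn-TREx cells, stable M3R, doxycycline-inducible RGS4. Timing: overnight RGS4 induction, 30 min dye load 37 °C, 20 min compound RT. Also added: carbachol, ECmax concentration. Measured by: Fluo4 fluorescence kinetic imaging of calcium. Evaluation: integrated calcium ratio converted to B score.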
MrgX1 antag: human MrgX1 receptor antagonism, primary screen; AID 588676; 310,000 compounds, 1.3% hits; Q96LB2; MRGX1-HEK293 calcium flux, Fluo-4, BAM8-22 antagonism; stronger effect = lower value; B-score at 10 µM;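 active = calcium-response B-score plate-corrected more than 3 library SD below zero, starting fluorescence within 5 deviations, no agonist response on first addition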;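 note: peak minus trough fluorescence over baseline after final BAM8-22 challenge near maximal dose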
MrgX1 PAM: human MrgX1 positive allosteric modulation, primary screen. MrgX1-HEK293, Fluo-4 calcium flux, FDSS; stronger effect = higher value. Q96LB2. 310,000 compounds, 0.63% hits. B-score at 10 µM;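 active = plate-corrected calcium response at least 3 library SD above typical, normal starting fluorescence, not activating the receptor alone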;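 note: compound read alongside a low EC10 to EC30 dose of BAM8-22 agonist; peak minus trough fluorescence over baseline measured at the second addition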
RGS4 inh: inhibitors of human RGS4. AID 463165. HEK293 M3R/RGS4 inducible, Fluo-4 calcium flux; stronger effect = higher value; triggered by carbachol at its EC20. B-score at 10 µM. 310,000 compounds, 0.45% hits;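 active = B-score, a plate-corrected calcium signal, over three deviations above library mean, with baseline fluorescence within five deviations of library mean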;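 note: RGS4 expression induced by doxycycline in cells with stable M3 receptor; B-score is computed from the integrated fluorescence ratio over baseline after carbachol; higher B-score means a larger calcium signal and so more RGS4 inhibition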
Target sequence (P49798 whole entry, looked up): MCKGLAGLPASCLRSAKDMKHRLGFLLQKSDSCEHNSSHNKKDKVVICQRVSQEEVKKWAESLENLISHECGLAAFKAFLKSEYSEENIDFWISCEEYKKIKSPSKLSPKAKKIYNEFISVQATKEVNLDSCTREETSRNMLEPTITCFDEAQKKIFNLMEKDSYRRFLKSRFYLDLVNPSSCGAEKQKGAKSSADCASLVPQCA
The depositor's hits bear a star; i = inactive; / = not tested or not shown; ! = not confirmed by another sample.

SMILES	MrgX1 ag	RGS4 act	MrgX1 antag	MrgX1 PAM	RGS4 inh
CC(C)[C@H](N)C(=O)N1CCC(C(=O)N[C@@H](Cc2ccccc2)C(=O)NCc2ccc(F)cc2)CC1	i	i	i	i	i
O=C(Nc1nc(-c2ccc3c(c2)OCO3)cs1)C1COc2ccccc2O1 (stereo not drawn)	i	-7.5*	i	i	i
CCc1ccc(S(=O)(=O)Nc2cccc(-c3ccc4nnc(C)n4n3)c2)s1	i	i	i	i	i
Cc1cc(C)n(-c2ccc(C(=O)O)cc2)n1	i	i	i	i	i
O=C(O)COc1cccc(/C=C2/SC(=S)N(Cc3ccccc3)C2=O)c1	i	i	i	i	5.7*
Cc1ccc(OCCn2cc(/C=N/NC(=O)c3ccncc3)c3ccccc32)cc1	i	i	i	i	i
O=C(O)c1ccc(CNCc2ccc(Cl)cc2)cc1	i	i	i	i	i
COc1ccc(C(=O)NC(=S)Nc2ccccc2F)cc1	i	i	i	i	i
COC(=O)[C@@]1(Cc2ccc(F)cc2)[C@H]2c3cc(C(=O)N(C)C)n(CCc4ccc(OC)c(Br)c4)c3C[C@H]2CN1C(=O)c1ccccc1	i	-7.2*	i	i	i
CCCOc1ccccc1Nc1nnc(C)c(=O)[nH]1	i	i	i	i	i
CC(=O)N(c1ccccc1)C1CCCC1	i	i	i	i	i
COC(=O)Cc1ccc(NC(=S)NNC(=O)C2CC2)cc1	i	i	i	i	i
COc1ccc(O[C@H]2C=C[C@@H](c3ccccc3)O[C@@H]2COC(=O)CC/C(C)=N/OC[C@@H](O)COCc2ccco2)cc1	i	-9.7*	i	i	i
Clc1ccccc1C1CC(c2ccccc2)=Nc2ccccc2N1 (stereo not drawn)	i	-7.4*	i	i	i
O=C(c1cccc(Cl)c1)N1CCC(N2CCC(C(=O)N3CCCC3)CC2)CC1	i	i	i	i	i
COC(=O)[C@@H]1C(c2c(OC)cc(OC)cc2OC)=NO[C@H]1C(=O)OC	i	i	-6.2*	i	i
O=C(NC(=S)NCc1ccccc1)c1cccs1	i	i	i	i	i
N#Cc1ccccc1S(=O)(=O)N1CCN(C(=O)CN2C(=O)NC3(CCCC3)C2=O)CC1	i	i	i	i	i
CCCn1nc([N+](=O)[O-])c(C(C#N)c2nc3ccccc3s2)c(Cl)c1=O (stereo not drawn)	29*	i	i	i	i
CCN(CCCNC(=O)CCCCn1c(=O)[nH]c2ccccc2c1=O)c1ccccc1	i	i	-5*	i	i
COc1ccc(-n2nc(C(=O)NCC(=O)N3CCCC3)c3ccccc3c2=O)cc1Cl	i	i	i	i	i
O=C(O)c1ccc(CNC(=O)c2ccc3c(c2)C(=O)N(Cc2cccnc2)C3=O)cc1	i	i	-4.9*	i	i
CC(=O)Cn1ncc(Br)c(Br)c1=O	/	i	/	/	i
O=C(COC(=O)/C=C/c1cn(-c2ccccc2)nc1-c1ccc2c(c1)OCCO2)NC1CCS(=O)(=O)C1 (stereo not drawn)	i	-8.5*	i	i	i
COc1ccc(S(=O)(=O)C(C#N)c2nc3ccccc3nc2N2CCC(C)CC2)cc1 (stereo not drawn)	i	i	i	i	i
SMILES	MrgX1 ag	RGS4 act	MrgX1 antag	MrgX1 PAM	RGS4 inh
CCOC(=O)Cn1c2ccccc2n2nc(CCC(=O)O)c(=O)nc12	i	i	i	i	i
CN(C(=O)COC(=O)c1ccccc1Nc1ccccc1)c1c(N)n(Cc2ccccc2)c(=O)[nH]c1=O	i	i	-7*	i	i
Cn1cccc1/C=C1\CCC/C(=C\c2cccn2C)C1=O	38*	i	i	i	i
O=c1[nH]c2cc3c(cc2cc1CN(Cc1ccccc1)Cc1nnnn1Cc1ccco1)OCCO3	/	i	/	/	i
C=C1SC(=Nc2c(C)cccc2Cl)N(C(=O)c2sc3ccccc3c2Cl)C12CCCCC2	i	i	-5.1*	i	i
O=C1c2ccccc2NC(c2ccc(Cl)cc2Cl)N1O (stereo not drawn)	i	i	i	i	i
Cc1cc(-n2c(C)cc(C(=O)CSc3nc4ccccc4c(=O)n3Cc3ccco3)c2C)no1	i	i	-6.3*	i	i
COc1ccc(C(=O)NNC(=S)NC(=O)c2cc(-c3ccccc3)nc3ccccc23)cc1	i	i	-6.8*	i	i
O=C(N/N=C/c1ccccn1)c1cc(Br)ccc1O	27*	i	i	i	i
COc1ccc(-c2nnn(CCC(=O)O)n2)cc1	i	i	i	i	i
CC(=O)Nc1cccc(C(=O)/C=C/c2ccc[nH]2)c1	i	i	i	i	i
Nc1ccc2c3c(cccc13)C(=O)N(c1ccccc1)C2=O	/	i	/	/	i
C=C1CCN([C@H](C(=O)O)C(C)C)S(=O)(=O)c2ccccc21	i	i	i	i	i
COc1ccc(/C=N/Nc2nc(Nc3ccccc3)nc(N3CCCC3)n2)cc1	i	i	-5.9*	i	i
Cc1ccc(-n2c(O)c(/C=N/n3cnnc3)c3ccccc3c2=O)cc1	i	i	i	9.4*!	i
C=CCNC(=O)C(C#N)c1nc2ccccc2nc1N1CCCCCC1 (stereo not drawn)	i	i	i	7.7*	i
CCC1(C(=O)c2ccccc2)C(c2ccc([N+](=O)[O-])cc2)C1(C(=O)OC)C(=O)OC (stereo not drawn)	27*	i	i	i	i
CC1=NCCN1CCNC(=O)Nc1ccc(C(C)(C)C)cc1	i	i	i	i	i
CCCCn1c(N)c(N(CCOC)C(=O)COC(=O)COc2c(C)cccc2C)c(=O)[nH]c1=O	i	i	i	i	i
Nc1cc(C(=O)N2CCN(c3ccc([N+](=O)[O-])cc3)CC2)ccc1N1CC2CC(C1)c1cccc(=O)n1C2 (stereo not drawn)	i	i	i	i	i
COc1ccc(/C=N/Nc2nc(C)cc(-c3ccccc3)n2)cc1OC	i	-7.3*	i	i	i
CCCCCC(=O)NNC1CC(=O)N(c2cccc(OCC)c2)C1=O (stereo not drawn)	i	i	i	i	i
COc1cc(/C=C(\C#N)c2ccccn2)cc(OC)c1O	51*	i	i	i	i
CN(C)CCN(C(=O)c1ccc(S(=O)(=O)N(C)c2ccccc2)cc1)c1nc2cc3c(cc2s1)OCCO3	i	-7.8*	i	i	i
